Published values from different studies.
Protocols differ between the studies behind these lines.
Target: Ephrin type-A receptor 1 (EPHA1, Homo sapiens, UniProt P21709)
One construct used (P21709 26-976): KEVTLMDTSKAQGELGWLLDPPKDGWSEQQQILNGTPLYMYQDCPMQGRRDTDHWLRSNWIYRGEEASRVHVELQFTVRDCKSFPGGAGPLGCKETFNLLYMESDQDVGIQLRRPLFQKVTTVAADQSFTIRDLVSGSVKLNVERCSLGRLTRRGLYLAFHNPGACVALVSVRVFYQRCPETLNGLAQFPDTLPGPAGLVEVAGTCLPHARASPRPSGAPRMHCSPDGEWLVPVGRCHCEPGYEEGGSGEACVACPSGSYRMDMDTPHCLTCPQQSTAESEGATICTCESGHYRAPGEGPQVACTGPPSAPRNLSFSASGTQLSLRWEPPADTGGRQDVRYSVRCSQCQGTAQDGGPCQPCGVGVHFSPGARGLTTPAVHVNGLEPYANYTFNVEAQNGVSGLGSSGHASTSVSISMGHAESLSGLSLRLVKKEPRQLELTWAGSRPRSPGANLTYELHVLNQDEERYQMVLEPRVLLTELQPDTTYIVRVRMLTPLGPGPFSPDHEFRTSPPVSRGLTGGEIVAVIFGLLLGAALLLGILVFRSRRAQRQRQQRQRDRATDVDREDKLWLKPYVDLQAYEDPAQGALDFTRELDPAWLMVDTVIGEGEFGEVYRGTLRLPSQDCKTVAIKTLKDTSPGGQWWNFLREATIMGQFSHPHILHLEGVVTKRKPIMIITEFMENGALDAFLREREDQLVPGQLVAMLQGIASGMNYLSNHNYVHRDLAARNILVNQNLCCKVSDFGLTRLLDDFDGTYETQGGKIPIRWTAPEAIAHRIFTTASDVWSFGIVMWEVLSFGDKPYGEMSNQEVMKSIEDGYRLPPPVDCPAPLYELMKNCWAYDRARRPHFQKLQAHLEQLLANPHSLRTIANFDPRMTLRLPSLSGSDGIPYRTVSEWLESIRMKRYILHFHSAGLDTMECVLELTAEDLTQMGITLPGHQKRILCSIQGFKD

Cc1nn(C)cc1-c1nc2c(N3CCN(Cc4ccc(Cl)cc4)CC3)c(Cl)cnc2[nH]1 — remaining binding (binding; competition with immobilised ligand; 1 µM): 90%
Cn1cc(-c2cc(F)cc(N3CCn4c(cc5c4CCCC5)C3=O)c2CO)cc(Nc2ccc(N3CCN(C4COC4)CC3)cn2)c1=O — inhibition (enzyme activity; inhibitor; 0.1 µM): 19%
Nc1ncc(-c2nc(N3CCOCC3)nc(N3CCOCC3)n2)c(C(F)F)n1 — remaining binding (cell-free assay; competition with immobilised ligand; 10 µM): 68%
Cn1cc(-c2cccc(N3CCc4c(sc5c4CC(C)(C)C5)C3=O)c2CO)cc(Nc2ccncn2)c1=O — inhibition (enzyme activity; inhibitor; 1 µM): 3%
COc1ncccc1-c1cnn2ccc(N3CCN(C(=O)OC(C)C)CC3)nc12 — remaining binding (binding; competition with immobilised ligand; 1 µM): 84%
O=c1[nH]c2ccccc2n1C1CCN(Cc2ccc(-c3[nH]c4cc5ncnc5cc4nc3-c3ccccc3)cc2)CC1 — remaining signal (cell-free assay; 0.5 µM): 84.4%
Cn1cncc1[C@@](O)(COc1ccc(C#N)cc1-c1ccc(OC(F)(F)F)cc1)c1ccc(C#N)cc1 — remaining binding (cell-free assay; competition with immobilised ligand; 1 µM): 93%
CC(C)(C)c1cc(C=C(C#N)C#N)cc(Br)c1O — remaining activity (enzyme activity; inhibitor; 0.5 µM): 85.1%
COc1cc(Nc2ncc(F)c(Nc3ccc4c(n3)NC(=O)C(C)(C)O4)n2)cc(OC)c1OC — inhibition (binding; competition with immobilised ligand; 10 µM): 98%
